From ChEMBL document CHEMBL2331170, “Synthesis and biological evaluation of novel pyranochalcone derivatives as a new class of microtubule stabilizing agents” (Eur J Med Chem, 2013)
Active and inactive are the calls of the source. The rule behind the calls is not given here.

Assays:
A-375 = experiment: Cytotoxicity against human A375 cells by MTT assay; format: functional, cell-based
In short: (§1)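 Log-phase cells were diluted to 40,000–50,000 cells/mL in medium with 10% FBS, 2 mM glutamine and antibiotics (37 °C, 5% CO₂). They were seeded in 96-well plates and treated with a range of doses. MTT was added for 4 h, the formazan was dissolved in DMSO, and absorbance was read at 590 nm.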

[1] = Cytotoxicity against human LO2 cells by MTT assay; format: cell-based; conditions: L02; in short: as §1
K562 = experiment: Cytotoxicity against human K562 cells by MTT assay; format: functional, cell-based; in short: as §1
HepG2 [2] = experiment: Cytotoxicity against human HepG2 cells by MTT assay; format: functional, cell-based; in short: as §1
[3] = Cytotoxicity against human A2780S cells by MTT assay; format: functional, cell-based; conditions: A2780
[4] = Cytotoxicity against mouse C26 cells by MTT assay; format: functional, cell-based
SK-HEP1 = experiment: Cytotoxicity against human SKHEP1 cells by MTT assay; format: functional, cell-based
HepG2 [5] = experiment: Cell cycle arrest in human HepG2 cells assessed as accumulation at G2/M phase at after 24 hrs by flow cytometry; format: functional, cell-based
HCT-15 = experiment: Cytotoxicity against human HCT15 cells by MTT assay; format: functional, cell-based
[6] = Cytotoxicity against human MCF7/ADR cells by MTT assay; format: functional, cell-based; conditions: NCI/ADR-RES
DU-145 = experiment: Cytotoxicity against human DU145 cells by MTT assay; format: functional, cell-based
HepG2 [7] = experiment: Cell cycle arrest in human HepG2 cells assessed as accumulation at G2/M phase at 0.2 uM after 24 hrs by flow cytometry (reference value: 17.07 %); format: functional
HepG2 [8] = experiment: Induction of microtubule polymerization in human HepG2 cells at 1 uM after 24 hrs by propidium iodide-FITC-based staining method
[9] = Cytotoxicity against human ES2 cells by MTT assay; format: functional, cell-based; conditions: ES-2
NCI-H358 = experiment: Cytotoxicity against human NCI-H358 cells by MTT assay; format: functional, cell-based
HepG2 [10] = experiment: Effect on microtubule network in human HepG2 cells assessed as multiple tubulin bundles without chromosomes aligned at the metaphase plate with more dispersion of the chromosomes at 1 uM after 24 hrs by propidium iodide-FITC-based staining method; format: cell-based
In short: (§2)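 HepG2 cells were treated with 1.0 μM for 24 h. They were washed in PBS, fixed in cold 4% PFA for 10 min and blocked for 1 h in 5% goat serum/0.3% Triton/PBS. Staining used monoclonal anti-α-tubulin overnight at 4 °C, then Alexa Fluor 488 anti-mouse IgG for 30 min at room temperature, with propidium iodide for DNA. Cells were imaged by fluorescence or confocal microscopy.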

[11] = Ratio of taxol IC50 to compound IC50 for mouse C26 cells by MTT assay; format: functional
MCF7 = experiment: Cytotoxicity against human MCF7 cells by MTT assay; format: functional, cell-based
[12] = Cytotoxicity against human H460 cells by MTT assay; format: functional, cell-based; conditions: NCI-H460
Bel-7402 = experiment: Cytotoxicity against human Bel7402 cells by MTT assay; format: functional, cell-based
A2780 = experiment: Cytotoxicity against taxol-resistant human A2780 cells by MTT assay; format: functional, cell-based
HT-29 = experiment: Cytotoxicity against human HT-29 cells by MTT assay; format: functional, cell-based
HepG2 [13] = experiment: Cell cycle arrest in human HepG2 cells assessed as accumulation at G2/M phase at 1 uM after 24 hrs by flow cytometry (reference value: 17.07 %); format: functional
HCT-8 = experiment: Cytotoxicity against taxol-resistant human HCT8 cells by MTT assay; format: functional, cell-based
PC-3 = experiment: Cytotoxicity against human PC3 cells by MTT assay; format: functional, cell-based
[14] = Cytotoxicity against human SPC-A1 cells by MTT assay; format: functional, cell-based; conditions: SPCA1
SK-OV-3 = experiment: Cytotoxicity against human SKOV3 cells by MTT assay; format: functional, cell-based
HepG2 [15] = experiment: Effect on microtubule network in human HepG2 cells assessed as abnormal mitotic spindles at 1 uM after 24 hrs by propidium iodide-FITC-based staining method; format: cell-based; in short: as §2

Compound: COc1ccc(/C=C/C(=O)c2ccc(OC)c3c2OC(C)(C)C=C3)cc1OCCCN(C)C
- IC50 (A-375): 4.1 µM
- IC50 [1]: 8.6 µM
- IC50 (K562): 2.92 µM
- IC50 (HepG2 [2]): 5.55 µM

Compound: COc1ccc(/C=C/C(=O)c2ccc(OC)c3c2OC(C)(C)C=C3)cc1OCCO
- IC50 (A-375): 9.6 µM
- IC50 [1]: > 10 µM
- IC50 (K562): > 10 µM
- IC50 (HepG2 [2]): > 10 µM

Compound: COc1cccc(C(=O)Oc2cc(/C=C/C(=O)c3ccc(OC)c4c3OC(C)(C)C=C4)ccc2OC)c1
- IC50 (A-375): 0.8 µM
- IC50 [1]: > 10 µM
- IC50 (K562): 0.79 µM
- IC50 (HepG2 [2]): 0.87 µM

Compound: COc1ccc(/C=C/C(=O)c2ccc(OC)c3c2OC(C)(C)C=C3)cc1OC(=O)Cc1cccc(C(F)(F)F)c1
- IC50 (A-375): 0.48 µM
- IC50 [1]: > 10 µM
- IC50 (K562): 0.29 µM
- IC50 (HepG2 [2]): 0.57 µM

Compound: COc1ccc(/C=C/C(=O)c2ccc(OC)c3c2OC(C)(C)C=C3)cc1OC(=O)c1ccco1
- IC50 (A-375): 0.68 µM
- IC50 [1]: > 10 µM
- IC50 (K562): 0.45 µM
- IC50 (HepG2 [2]): 0.37 µM

Compound: CCCCC(=O)Oc1cc(/C=C/C(=O)c2ccc(OC)c3c2OC(C)(C)C=C3)ccc1OC
- IC50 [3]: 0.33 µM
- IC50 [4]: 0.3 µM
- IC50 (SK-HEP1): 0.6 µM
- Activity (HepG2 [5]): Dose-dependent effect
- IC50 (HCT-15): 0.1 µM
- IC50 [6]: 0.17 µM
- IC50 (DU-145): 0.21 µM
- Activity (HepG2 [7]): 53.47%
- Activity (HepG2 [8]): Active
- IC50 [9]: 0.1 µM
- IC50 (NCI-H358): 0.09 µM
- Activity (HepG2 [10]): Active
- IC50 (A-375): 0.22 µM
- Ratio IC50 [11]: 3
- IC50 (MCF7): 0.25 µM
- IC50 [12]: 5.45 µM
- IC50 [1]: > 10 µM
- IC50 (Bel-7402): > 2 µM
- IC50 (A2780): 5.92 µM
- IC50 (HT-29): 0.19 µM
- Activity (HepG2 [13]): 69.18%
- IC50 (HCT-8): 2.3 µM
- IC50 (PC-3): 0.12 µM
- IC50 (K562): 0.24 µM
- IC50 [14]: 18.1 µM
- IC50 (HepG2 [2]): 0.1 µM
- IC50 (SK-OV-3): 0.27 µM
- Activity (HepG2 [15]): Active

Compound: COc1ccc(/C=C/C(=O)c2ccc(OC)c3c2OC(C)(C)C=C3)cc1OCCN1CCCCC1
- IC50 (A-375): 3 µM
- IC50 [1]: 9.15 µM
- IC50 (K562): 2.08 µM
- IC50 (HepG2 [2]): 4.4 µM

Compound: C=CC(=O)Oc1cc(/C=C/C(=O)c2ccc(OC)c3c2OC(C)(C)C=C3)ccc1OC
- IC50 (A-375): 0.39 µM
- IC50 [1]: > 10 µM
- IC50 (K562): 0.3 µM
- IC50 (HepG2 [2]): 0.16 µM

Compound: COc1ccc(/C=C/C(=O)c2ccc(OC)c3c2OC(C)(C)C=C3)cc1O
- IC50 (A-375): 0.8 µM
- IC50 [1]: > 10 µM
- IC50 (K562): 0.63 µM
- IC50 (HepG2 [2]): 0.45 µM

Compound: COc1ccc(/C=C/C(=O)c2ccc(OC)c3c2OC(C)(C)C=C3)cc1OC(=O)c1ccc(Br)cc1
- IC50 (A-375): 0.42 µM
- IC50 [1]: 8.4 µM
- IC50 (K562): 1.11 µM
- IC50 (HepG2 [2]): 0.68 µM

Compound: COc1ccc(/C=C/C(=O)c2ccc(OC)c3c2OC(C)(C)C=C3)cc1OC(=O)CCCc1ccc(N(CCCl)CCCl)cc1
- IC50 (A-375): 9.2 µM
- IC50 [1]: > 10 µM
- IC50 (K562): 0.47 µM
- IC50 (HepG2 [2]): 0.7 µM

Compound: COc1ccc(/C=C/C(=O)c2ccc(OC)c3c2OC(C)(C)C=C3)cc1OC(=O)C1CC1
- IC50 (A-375): 0.38 µM
- IC50 [1]: > 10 µM
- IC50 (K562): 0.41 µM
- IC50 (HepG2 [2]): 0.22 µM

Compound: COc1cc2c(c(OC)c1OC)-c1ccc(OC)c(=O)cc1[C@@H](NC(C)=O)CC2 [COLCHICINE]
- IC50 [3]: 0.02 µM
- IC50 [4]: 1.72 µM
- IC50 (SK-HEP1): 0.17 µM
- IC50 (HCT-15): 0.08 µM
- IC50 [6]: 3.12 µM
- IC50 (DU-145): 0.3 µM
- IC50 [9]: 0.09 µM
- IC50 (NCI-H358): 0.02 µM
- IC50 (MCF7): 0.29 µM
- IC50 [12]: 27 µM
- IC50 (Bel-7402): 1.31 µM
- IC50 (A2780): > 20 µM
- IC50 (HT-29): 0.02 µM
- IC50 (HCT-8): 11.8 µM
- IC50 (PC-3): 0.04 µM
- IC50 [14]: 80 µM
- IC50 (SK-OV-3): 0.12 µM

Compound: C#CCOc1cc(/C=C/C(=O)c2ccc(OC)c3c2OC(C)(C)C=C3)ccc1OC
- IC50 (A-375): > 10 µM
- IC50 [1]: > 10 µM
- IC50 (K562): > 10 µM
- IC50 (HepG2 [2]): > 10 µM

Compound: COc1ccc(/C=C/C(=O)c2ccc(OC)c3c2OC(C)(C)C=C3)cc1OC(=O)Cc1ccc(Cl)c(Cl)c1
- IC50 (A-375): 0.7 µM
- IC50 [1]: > 10 µM
- IC50 (K562): 0.43 µM
- IC50 (HepG2 [2]): 0.6 µM

Compound: COc1ccc(/C=C/C(=O)c2ccc(OC)c3c2OC(C)(C)C=C3)cc1OCCN1CCOCC1
- IC50 (A-375): 8.2 µM
- IC50 [1]: > 10 µM
- IC50 (K562): 8.35 µM
- IC50 (HepG2 [2]): > 10 µM

Compound: COc1ccc(/C=C/C(=O)c2ccc(OC)c3c2OC(C)(C)C=C3)cc1OS(C)(=O)=O
- IC50 (A-375): > 10 µM
- IC50 [1]: > 10 µM
- IC50 (K562): 9.24 µM
- IC50 (HepG2 [2]): 9.18 µM

Compound: COc1ccc(/C=C/C(=O)c2ccc(OC)c3c2OC(C)(C)C=C3)cc1OS(=O)(=O)c1ccc(C)cc1
- IC50 (A-375): 2.4 µM
- IC50 [1]: > 10 µM
- IC50 (K562): 7.85 µM
- IC50 (HepG2 [2]): 3.6 µM

Compound: COc1ccc(/C=C/C(=O)c2ccc(OC)c3c2OC(C)(C)C=C3)cc1OCCN1CCCC1
- IC50 (A-375): 3.81 µM
- IC50 [1]: 9.5 µM
- IC50 (K562): 3.05 µM
- IC50 (HepG2 [2]): > 10 µM

Compound: COc1ccc(/C=C/C(=O)Oc2cc(/C=C/C(=O)c3ccc(OC)c4c3OC(C)(C)C=C4)ccc2OC)cc1
- IC50 (A-375): 2.63 µM
- IC50 [1]: 18 µM
- IC50 (K562): 0.38 µM
- IC50 (HepG2 [2]): 0.43 µM

Compound: COc1ccc(/C=C/C(=O)c2ccc(OC)c3c2OC(C)(C)C=C3)cc1OC(=O)C(C)C
- IC50 (A-375): 0.31 µM
- IC50 [1]: > 10 µM
- IC50 (K562): 0.57 µM
- IC50 (HepG2 [2]): 0.25 µM

Compound: C=CCOc1cc(/C=C/C(=O)c2ccc(OC)c3c2OC(C)(C)C=C3)ccc1OC
- IC50 (A-375): > 10 µM
- IC50 [1]: > 20 µM
- IC50 (K562): > 10 µM
- IC50 (HepG2 [2]): > 10 µM

Compound: COc1ccc(/C=C/C(=O)c2ccc(OC)c3c2OC(C)(C)C=C3)cc1OCC=C(C)C
- IC50 (A-375): > 10 µM
- IC50 [1]: > 10 µM
- IC50 (K562): > 10 µM
- IC50 (HepG2 [2]): > 10 µM

Compound: COc1ccc(/C=C/C(=O)c2ccc(OC)c3c2OC(C)(C)C=C3)cc1OC(=O)CCl
- IC50 (A-375): 0.45 µM
- IC50 [1]: > 10 µM
- IC50 (K562): 0.4 µM
- IC50 (HepG2 [2]): 0.12 µM

Compound: COc1ccc(/C=C/C(=O)c2ccc(OC)c3c2OC(C)(C)C=C3)cc1 [MILLEPACHINE]
- IC50 (A-375): 3.58 µM
- IC50 [1]: > 20 µM

Compound: COc1ccc(/C=C/C(=O)c2ccc(OC)c3c2OC(C)(C)C=C3)cc1OS(=O)(=O)Cc1ccccc1
- IC50 (A-375): > 10 µM
- IC50 [1]: > 10 µM
- IC50 (K562): > 10 µM
- IC50 (HepG2 [2]): > 10 µM
